Test results taken from ChEMBL document CHEMBL4152387, “Discovery of a Potent Grp94 Selective Inhibitor with Anti-Inflammatory Efficacy in a Mouse Model of Ulcerative Colitis” (J Med Chem, 2018).
Activity calls are given as the source filed them. No cut-off for these calls is given here.

Key:
Canis lupus familiaris = species: Canis lupus familiaris; assay: Inhibition of FITC-geldanamycin binding to dog GST-tagged GRP94 N41 deletion mutant (69 to 337 residues) expressed in Escherichia coli BL21star (DE3) at 100 uM after 4 hrs by FP assay relative to control
[1] = biological target: Heat shock protein HSP 90-alpha (Homo sapiens, UniProt P07900); assay: Inhibition of FITC-geldanamycin binding to human His-tagged HSP90alpha N-terminal domain (1 to 236 residues) expressed in Escherichia coli BL21star (DE3) at 100 uM after 4 hrs by FP assay relative to control
Outline: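 Hsp90αN (15 nM final) with GM-FITC (6 nM final) and compound in HEPES/KCl/MgCl2 buffer pH 7.4 with NP40, DTT, BGG; 4 h at 4 °C in dark; FP at ex 485/em 535 nm; inhibition computed against GM-FITC-only and protein-plus-probe controls; n = 3.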

[2] = Inhibition of FITC-geldanamycin binding to dog GST-tagged GRP94 N41 deletion mutant (69 to 337 residues) expressed in Escherichia coli BL21star (DE3) after 4 hrs by GM-FITC-based FP assay; parameters: species or system Canis lupus familiaris

Compound | inhibition (Canis lupus familiaris) | inhibition (INH) [1] | IC50 [2] [nM]
NC(=O)c1cc(-c2ccccc2)ccc1N[C@H]1CC[C@H](O)CC1 | 93% | Not Active | 2770
CC(N)C(=O)N1CCC(Nc2ccc(-c3ccc(C(C)C)cc3)cc2C(N)=O)CC1 (stereo unspecified) | 88% | Not Active | 370
NC(=O)c1cc(-c2cccc(Cl)c2Cl)ccc1N[C@H]1CC[C@H](O)CC1 | 100% | Not Active | 310
Cc1cccc(-c2ccc(N[C@H]3CC[C@H](O)CC3)c(C(N)=O)c2)c1 | 100% | Not Active | 1160
CC(C)c1ccc(-c2ccc(NC3CCN(C(=O)CCCCCN)CC3)c(C(N)=O)c2)cc1 | 100% | Not Active | 150
Cc1ccccc1-c1ccc(N[C@H]2CC[C@H](O)CC2)c(C(N)=O)c1 | 90% | Not Active | 1810
CCCc1ccc(-c2ccc(N[C@H]3CC[C@H](O)CC3)c(C(N)=O)c2)cc1 | 100% | Not Active | 53
Cc1ccc(-c2ccc(N[C@H]3CC[C@H](O)CC3)c(C(N)=O)c2)cc1C | 100% | Not Active | 710
CC(C)CNc1ccc(-c2ccc(C(C)C)cc2)cc1C(N)=O | 96% | Not Active | 2320
Cc1cccc(C)c1-c1ccc(N[C@H]2CC[C@H](O)CC2)c(C(N)=O)c1 | 100% | Not Active | 1420
CC[C@H](C)[C@H](N)C(=O)N1CCC(Nc2ccc(-c3ccc(C(C)C)cc3)cc2C(N)=O)CC1 | 92% | Not Active | 470
CC(C)c1ccc(-c2ccc(NC3CCN(C(=O)C(N)C(C)C)CC3)c(C(N)=O)c2)cc1 (stereo unspecified) | 91% | Not Active | 450
CC(C)c1ccc(-c2ccc(NC3CCOCC3)c(C(N)=O)c2)cc1 | 100% | Not Active | 73
NC(=O)c1cc(-c2cccc3ccccc23)ccc1N[C@H]1CC[C@H](O)CC1 | 0% | Not Active | –
CC(C)(C)c1ccc(-c2ccc(N[C@H]3CC[C@H](O)CC3)c(C(N)=O)c2)cc1 | 100% | Not Active | 790
Cc1cc(C)c(-c2ccc(N[C@H]3CC[C@H](O)CC3)c(C(N)=O)c2)c(C)c1 | 100% | Not Active | 1110
CC1(C)CC(=O)c2c(C(F)(F)F)nn(-c3ccc(C(N)=O)c(N[C@H]4CC[C@H](O)CC4)c3)c2C1 [SNX-2112] | 100% | – | 97
NC(=O)c1cc(-c2c(Cl)cccc2Cl)ccc1N[C@H]1CC[C@H](O)CC1 | 100% | Not Active | 140
CC(=O)N1CCC(Nc2ccc(-c3ccc(C(C)C)cc3)cc2C(N)=O)CC1 | 100% | Not Active | 55
CC(C)c1ccc(-c2ccc(NC3CCNCC3)c(C(N)=O)c2)cc1 | 100% | Not Active | 470
Cc1ccc(-c2ccc(N[C@H]3CC[C@H](O)CC3)c(C(N)=O)c2)cc1 | 100% | Not Active | 340
NC(=O)c1cc(-c2ccc(-n3cccc3)cc2)ccc1N[C@H]1CC[C@H](O)CC1 | 0% | Not Active | –
NC(=O)c1cc(-c2cccc(Cl)c2)ccc1N[C@H]1CC[C@H](O)CC1 | 100% | Not Active | 2030

Compound | inhibition (Canis lupus familiaris) | inhibition (INH) [1] | IC50 [2] [nM]
COc1ccccc1-c1ccc(N[C@H]2CC[C@H](O)CC2)c(C(N)=O)c1 | 89% | Not Active | 11500
CC(C)c1ccc(-c2ccc(NC3CCCCC3)c(C(N)=O)c2)cc1 | 97% | Not Active | 370
NC(=O)c1cc(-c2ccc(Cl)cc2)ccc1N[C@H]1CC[C@H](O)CC1 | 100% | Not Active | 170
Cc1cc(C)cc(-c2ccc(N[C@H]3CC[C@H](O)CC3)c(C(N)=O)c2)c1 | 72% | Not Active | 19700
Cc1ccc(-c2ccc(N[C@H]3CC[C@H](O)CC3)c(C(N)=O)c2)c(C)c1 | 91% | Not Active | 1220
CC(C)C[C@H](N)C(=O)N1CCC(Nc2ccc(-c3ccc(C(C)C)cc3)cc2C(N)=O)CC1 | 89% | Not Active | 480
NC(=O)c1cc(-c2cc(Cl)cc(Cl)c2)ccc1N[C@H]1CC[C@H](O)CC1 | 66% | Not Active | 24700
CC(C)c1ccc(-c2ccc(NC3CCN(C(=O)CCN)CC3)c(C(N)=O)c2)cc1 | 96% | Not Active | 220
COCCNc1ccc(-c2ccc(C(C)C)cc2)cc1C(N)=O | 96% | Not Active | 930
CCc1ccccc1-c1ccc(N[C@H]2CC[C@H](O)CC2)c(C(N)=O)c1 | 92% | Not Active | 2060
COc1ccc(-c2ccc(N[C@H]3CC[C@H](O)CC3)c(C(N)=O)c2)cc1 | 100% | Not Active | 500
NC(=O)c1cc(-c2ccc(Cl)c(Cl)c2)ccc1N[C@H]1CC[C@H](O)CC1 | 100% | Not Active | 600
Cc1cccc(-c2ccc(N[C@H]3CC[C@H](O)CC3)c(C(N)=O)c2)c1C | 81% | Not Active | 460
CC(C)c1ccc(-c2ccc(N[C@H]3CCOC3)c(C(N)=O)c2)cc1 | 95% | Not Active | 130
CCOc1ccc(-c2ccc(N[C@H]3CC[C@H](O)CC3)c(C(N)=O)c2)cc1 | 100% | Not Active | 490
CC(C)c1ccc(-c2ccc(NC3CCCC3)c(C(N)=O)c2)cc1 | 89% | Not Active | 3110
CC(C)c1ccc(-c2ccc(NC3CCN(C(=O)CN)CC3)c(C(N)=O)c2)cc1 | 100% | Not Active | 210
CC(C)c1ccc(-c2ccc(NCC3CCCCC3)c(C(N)=O)c2)cc1 | inactive | Not Active | –
NC(=O)c1cc(-c2ccccc2Cl)ccc1N[C@H]1CC[C@H](O)CC1 | 100% | Not Active | 2720
NC(=O)c1cc(-c2ccc3ccccc3c2)ccc1N[C@H]1CC[C@H](O)CC1 | 75% | Not Active | 12600
COc1cccc(-c2ccc(N[C@H]3CC[C@H](O)CC3)c(C(N)=O)c2)c1 | 100% | Not Active | 4750
CCc1ccc(-c2ccc(N[C@H]3CC[C@H](O)CC3)c(C(N)=O)c2)cc1 | 100% | Not Active | 7
